Test results reported in PMC4715857 (Osteoporosis International, 2015).
Like-named read-outs stand apart in the source and are kept apart here. Each block holds one compound with its values, some of them ahead of it.

How the values were obtained:
[1] = Safety assessments / adverse events; format: in vivo, healthy postmenopausal women; settings: 150 mg once daily for 5 days per period
How it was run: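 Each crossover period (5 days' dosing) included clinical laboratory tests, vital signs, 12-lead ECG and physical examination on admission and at follow-up. Vital signs were also taken at baseline, on all treatment days and at discharge. Adverse events were coded with MedDRA version 14.1. Fourteen subjects were in the safety analysis, and data were summarized in SAS.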

serum CTX-I [2] = settings: cited from earlier work; for serum CTX reduction: postmenopausal women
serum CTX-I [3] = experiment: Serum CTX-I bone resorption marker; format: in vivo, healthy postmenopausal women; settings: for time over which >60% suppression of CTX-I was sustained: 150-mg SRT for 5 days
How it was run: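 Serum CTX-I was measured by CrossLaps ELISA. Baseline profile on day −1 via cannula at set clock times over 24 h, ending just before the first dose (08:00 morning, 20:00 evening period). Results expressed as % change from clock-time-matched baseline; 24-h AUE compared morning vs evening by ANCOVA, with post-hoc repeated-measures analysis.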

urinary CTX-I [4] = experiment: Urinary CTX-I/creatinine bone resorption marker; format: in vivo, healthy postmenopausal women; settings: 150 mg SRT once daily 5 days
How it was run: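 Urinary CTX-I was measured by Urine CrossLaps ELISA and normalized to creatinine. Baseline urine was taken on day −1, and postdose urine on days 1 and 5, with collection at 08:00 (morning dosing) or 20:00 (evening dosing). Dosing was 150 mg sustained-release tablet once daily for 5 days, fed. Results expressed as % change from time-matched baseline; 24-h AUE compared by ANCOVA, with post-hoc repeated-measures analysis.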

[5] = Plasma ONO-5334 pharmacokinetics; format: in vivo, healthy postmenopausal women; settings: day 5, 150 mg SRT, morning regimen
How it was run: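 Oral sustained-release tablet, 150 mg once daily for 5 days per period, fed. Randomized crossover with ≥10-day washout. Blood taken via IV cannula over 12 h on day 1 and 24 h on day 5, hourly 1–6 h postdose. Plasma solid-phase extracted and assayed by validated LC-MS/MS (LLOQ 0.02 ng/mL). Cmax, Tmax and AUC24h derived noncompartmentally; day-5 morning/evening geometric mean ratios with 90% CI by ANOVA; Tmax by Wilcoxon signed rank test.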

[6] = 100 mg sustained-release tablet (SRT), morning, repeat administration ref 7, 8; cited from earlier work
[7] = test system: bone mineral density (BMD); settings: postmenopausal women with osteoporosis, 24 months of therapy ref 6; cited from earlier work
bone strength = settings: ovariectomized rats ref 5; cited from earlier work
urinary CTX-I [8] = settings: 12 weeks of treatment, healthy postmenopausal women ref 30; cited from earlier work
bone resorption markers = settings: premenopausal women ref 14, cited from earlier work
serum CTX-I [9] = settings: oral calcitonin, healthy postmenopausal women ref 15; cited from earlier work

mean trough plasma concentration [5]: 9.4 ng/mL
Compound: C[C@@H]1CS/C(=N\NC(=O)C(=O)[C@@H](NC(=O)C2CCCCCC2)C2CCOCC2)N1C [ONO-5334]
laboratory safety data, vital signs, electrocardiogram or physical examinations [1]: no clinically relevant | safety findings [1]: no safety findings of concern | suppression of serum CTX-I (serum CTX-I [2]): approximately 60% | greater suppression of 24-h serum CTX-I AUE, morning than evening (serum CTX-I [3]; 150 mg SRT once daily 5 days): 6% | duration of impact on bone resorption (serum CTX-I [3]; 150-mg SRT): ≥ 24 h | time of lowest serum CTX-I levels postdose (serum CTX-I [3]; after morning and evening administration): 8 h | plasma ONO-5334 concentration required to produce 60% reduction of serum CTX-I (serum CTX-I [3]; day 5, scatter plot of plasma concentration vs serum CTX-I %CFB, both regimens): ≥ 10 ng/mL | time over which >60% suppression of CTX-I was sustained (serum CTX-I [3]; evening administration): 12 h | CTX-I suppression over 24 h (serum CTX-I [3]; morning administration, 150 mg SRT for 5 days): > 60% | time over which >60% suppression of CTX-I was sustained (serum CTX-I [3]; morning administration): 24 h | greater suppression of 24-h urinary CTX-I/creatinine AUE, morning than evening (urinary CTX-I [4]): 7% | mean half-life [6]: 15 h | median time to maximum plasma concentration (Tmax) [6]: 4 h | effect on cortical and trabecular bone mineral density (BMD) [7]: significantly improved | effect on bone strength (bone strength): improved bone strength

Compound: NCCCC(O)(P(=O)(O)O)P(=O)(O)O [alendronate]
Serum CTX-I decreases (serum CTX-I [2]; following 30–36 months of therapy ref 28, 29): 67–70% | urinary CTX-I reduction (urinary CTX-I [8]): 53%

Compound: CCCN1CCN(c2ccc(C(=O)NC3(C(=O)NCC#N)CCCCC3)cc2)CC1 [balicatib]
serum CTX reduction (serum CTX-I [2]; 1-year study ref 22): 61%

Compound: [Ca] [elemental calcium, calcium]
effect on bone resorption (bone resorption markers; 1000 mg at bedtime): suppressed nighttime increases of bone resorption | effect on bone resorption (bone resorption markers; 1000 mg, morning administration): no effect

Compound: CC(C)(F)C[C@H](N[C@@H](c1ccc(-c2ccc(S(C)(=O)=O)cc2)cc1)C(F)(F)F)C(=O)NC1(C#N)CC1 [odanacatib]
suppression of serum CTX-I (serum CTX-I [2]): approximately 60% | continuous reductions of serum CTX-I (serum CTX-I [2]; postmenopausal women with low BMD, following 5 years of treatment ref 4): 55% | reductions of serum CTX-I (serum CTX-I [2]; postmenopausal women with low BMD, once-weekly, most of the first year of treatment ref 25): > 60% | serum CTX reduction (serum CTX-I [2]; single or repeated doses for 3 weeks ref 23, 24): 62–66%

Compound: calcitonin [oral calcitonin]
duration of impact on bone resorption (serum CTX-I [9]): about 12 h
